# The list is not random: actives were taken first. Their share in the collection is about 9.2%.
# Autophagy mod = autophagy modulators in MEF cells, primary screen, imaging, high-content, MEF GFP-LC3; MEF GFP-LC3 puncta imaging; test concentration mostly 10 µM; calls only at 10 µM (by protocol); 190,000 compounds, 0.98% hits; AID 463193, 2010;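 active = percentage of spot-positive cells more than 3 SD above its plate mean, without a fluorescence outlier flag or 80% toxicity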;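 note: spot-positive cell cutoff set from DMSO-treated cells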
# L major viab = Leishmania major promastigote growth inhibition, primary screen | Leishmania major promastigotes, resazurin fluorescence viability | inhibition, % at 10 µM | 200,000 compounds, 9% hits | AID 1063, 2008; in the data active = inhibition above about 50%;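 note: promastigotes grown with compound for 44 hours at 28 °C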
# HCT116 PTEN-null = growth suppression of PTEN-null HCT116, primary screen, cell-based, CellTiter-Glo | HCT116 PTEN-null viability, 60 h; stronger effect = lower value | viability, % at 10 µM | 140,000 compounds, 1.2% hits | AID 827, 2007;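 active = viability at or below a set limit, 4 SD under the median of all tested compounds, cut at about 3.7% in these data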;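 note: PTEN knockout HCT116 line with beta catenin targeted HCT116 as companion control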
# Dynein transport = inhibitors of GR-EGFP nuclear translocation, primary screen, dynein cargo transport inhibitor project, imaging, high-content, 3617.4 mouse cells | test concentration mostly 20 µM; stimulated with dexamethasone, 1 µM; stronger effect = lower value | z-score, hits read low | 220,000 compounds, 0.47% hits;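 active = plate z-score of nuclear minus cytoplasmic receptor signal below a set negative limit, without overly bright fluorescence or cell loss, cut at about -3.5 in these data, passing the limit was not always enough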;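 note: z-score of nuclear minus cytoplasmic ring GR-EGFP intensity difference per well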
#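 Buffer or medium: tet-free, stripped-serum medium; reagent: dexamethasone at 1.0 µM final, 30 min; incubation: 48 h induction, 1 h compound, 30 min dex at 37 °C; measured by: formaldehyde fixation, Hoechst nuclear stain, 10x automated fluorescence imaging; read-out: nuclear-to-cytoplasmic GR-EGFP distribution per well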
# bCat KO growth = primary screen for growth suppressors in beta-catenin knockout HCT116 cells (colon tumor, human) | 140,000 compounds, 1.5% hits | HCT116 beta-catenin knockout viability, CellTiter-Glo, 60 h; stronger effect = lower value | viability, % at 10 µM;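 active = viability at or under a set limit, the compound median less 4 SD, cut at about 6% in these data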;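 note: 0% = Hyamine 1622 control at 20 µM and 100% = untreated cell control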
# Active calls of the source: *; i = inactive; · = no result shown; + = active, no number.
SMILES,Autophagy mod,L major viab,HCT116 PTEN-null,Dynein transport,bCat KO growth
OC1(c2ccc3ccccc3c2)CCN(Cc2ccccc2)C1 (centres undefined),i,93.9*,76.0,-0.483,87.1
CCN(CC)CCCN(Cc1cc2cc3c(cc2[nH]c1=O)OCCO3)C(=O)Nc1ccc(F)cc1,i,22.2,65.8,-0.321,56.0
N#Cc1cc(NC2CCCC2)c([N+](=O)[O-])cc1C#N,i,61.3*,81.9,-0.446,88.8
Cc1cc(Br)c(NC(=O)COC(=O)CSc2nnc(-c3ccc(Cl)cc3)o2)c(Br)c1,i,52.3*,89.2,-0.893,92.1
CN(C(=O)CN(c1ccccc1)S(=O)(=O)c1ccc(F)cc1)C1CCS(=O)(=O)C1 (centres undefined),·,·,·,0.137,·
c1ccc(-n2cnnc2SCc2nc3ccccc3s2)cc1,+,-4.1,94.2,-0.403,92.6
CCS(=O)(=O)N1CCCC(C(=O)NCCN2CCC(Cc3ccccc3)CC2)C1 (centres undefined),i,90.4*,87.8,-0.863,87.9
O=C(/C=C/c1ccccc1)Nc1cccc(S(=O)(=O)Nc2ccccc2F)c1,i,0.3,89.9,1.31,91.4
COC(=O)c1cnc(SCc2ccc([N+](=O)[O-])cc2)n1C,·,·,·,0.278,·
Cc1cccc(N2CCN(Cc3cnc(Cl)s3)CC2C)c1 (centres undefined),i,77.7*,·,-0.693,·
Cc1noc(C)c1S(=O)(=O)N1CCC(C(=O)N2CCN(c3ccccc3Cl)CC2)CC1,i,96.5*,79.4,1.34,65.3
COc1ccc(/C=C/C(=O)O)cc1S(=O)(=O)Nc1ccc2c(c1)OCO2,·,·,·,-0.181,·
Cc1c(Cl)cccc1NC(=S)NC1CCN(Cc2ccccc2)CC1,i,85.6*,67.3,0.417,65.9
NC(=O)c1ccc(N=Cc2ccc([N+](=O)[O-])s2)cc1,i,100.4*,1.3*,-4.05*,1.6*
Cc1ccc(C)n1-c1ccc(NC(=O)c2ccccc2)cc1,i,58.4*,19.0,-0.353,18.1
CCc1ccc(N=c2c([N+](=O)[O-])nn(-c3ccccc3)n2O)cc1,i,88.4*,76.1,-0.587,83.1
O=C(NCc1nc2ccccc2[nH]1)C1=C[C@@H](c2ccc(Br)cc2)C[C@@H](OCCCCO)O1,i,9.2,·,-0.0474,·
CC(NC(=O)c1c(Cl)cnn1C)C1CCCO1 (centres undefined),·,·,·,0.0352,·
Cc1ccc(C(=O)c2cn[nH]c2-c2cc(Cl)ccc2O)cc1,i,98.4*,72.2,-0.458,75.8
COc1ccc(-c2cc(C(F)F)n3ncc(C(=O)N4CCN(C)CC4)c3n2)cc1,i,98.1*,47.2,-0.17,85.3
COc1ccc(C2c3c(ncn(Cc4ccco4)c3=N)Oc3ccc4ccccc4c32)cc1 (centres undefined),i,99.0*,1.6*,-0.76,2.2*
COc1ccc(CCN(C(=O)c2ccccc2)C2=CC3CCC(C2)N3C)cc1OC (centres undefined),i,-3.3,98.3,-0.736,93.7
COc1ccc(C(=O)c2sc(NC(C)C)nc2N)cc1OC,i,15.4,59.1,1.09,70.3
COc1ccc(CCc2nnc(CCC(=O)NCCc3ncccc3C)o2)cc1,i,-1.7,·,-0.511,·
C=CCNC(=O)c1ccccc1NC(=O)c1ccccc1C,i,5.0,1.0*,-0.535,0.8*
SMILES,Autophagy mod,L major viab,HCT116 PTEN-null,Dynein transport,bCat KO growth
Cc1ccc(C)c(S(=O)(=O)Nc2cc(SCC(=O)O)c(O)c3ccccc23)c1,i,99.7*,6.3,-0.497,12.5
O=C(CCCc1nc2ccccc2s1)Nc1nccs1,i,1.0,87.3,-0.0722,89.0
CC(=O)Nc1ccc(NC(=O)c2ccc(NS(=O)(=O)c3cc(C(C)(C)C)cc(C)c3C)cc2)cc1,i,51.9*,34.0,-0.452,68.0
O=C(/C=C/c1ccc(F)cc1)NC(=S)NNC(=O)c1cnccn1,·,·,·,0.186,·
Cn1c(Oc2ccc(F)cc2)c(C=O)c2ccccc21,i,1.1,·,-1.28,·
Cc1cc(-c2cc(N)n(-c3ccccc3)n2)c(C)n1C1CCCC1,+,9.3,66.3,3.27,67.1
CC[n+]1c(C)sc2sc3ccccc3c21,·,·,·,-0.232,·
CC(C)CC(=O)N/C(N)=N/c1nc2ccccc2o1,·,·,·,-1.05,·
O=C(COc1ccc(Cl)cc1Cl)N1CCCN(C(=O)COc2ccc(Cl)cc2Cl)CC1,i,97.4*,81.0,-0.0425,80.6
Cc1ccc(N)c(C(O)(C(F)(F)F)C(F)(F)F)c1,+,-6.4,90.4,-1.03,91.9
CC(C)N(C(=O)c1sc2cc([N+](=O)[O-])ccc2c1Cl)C(C)C,i,97.2*,92.1,0.255,99.5
CC(C)NC(=O)COC(=O)c1cccc(NS(=O)(=O)/C=C/c2ccccc2)c1,i,-2.7,106.7,-0.703,94.8
CN1CCN(c2ccc([N+](=O)[O-])cc2/C=N/NC(=O)c2cccc([N+](=O)[O-])c2)CC1,i,36.4,4.2,-0.349,5.3*
CN(Cc1ccccc1)S(=O)(=O)c1cn(C)cn1,·,·,·,-1.22,·
CC(C(=O)N1CCCCCC1)c1ccc([N+](=O)[O-])cc1 (centres undefined),i,-0.9,·,-1.02,·
CCc1nn(CC(=O)NCCCN(CC)Cc2ccccc2)c(=O)c2cc3sccc3n12,i,55.3*,94.3,0.312,78.4
O=C(c1cccnc1)N1CCc2ccccc2C1,i,1.1,88.4,-0.626,91.7
O=C(O)/C=C/C(=O)N1CCN(c2cccc(Cl)c2)CC1,i,-3.7,·,-0.128,·
Cc1ccc(N=C2CSC(=O)N2)cc1,i,-9.1,·,-0.611,·
Nc1ccc2nc(SCc3ccccc3F)sc2c1,·,·,·,-1.45,·
CC(C)c1ccc(NC(=S)N2CCN(Cc3ccccc3)CC2)cc1,i,86.2*,·,-0.996,·
O=C(Nc1ccc(S(=O)(=O)NC2=NCCCCC2)cc1)c1ccco1,i,-5.4,·,0.657,·
O=C(c1ccccc1)C1Oc2ccccc2C2CC(c3cccs3)=NN12 (centres undefined),i,64.7*,·,-0.203,·
CC(C)(C)C(=O)Nc1ccnc(-c2cccnc2)n1,i,-3.7,95.5,1.51,104.1
CCSc1nc2sc3c(c2c(=O)[nH]1)CCCC3,i,-0.9,95.8,0.765,96.6
N#CCSc1nnc(Nc2ccccc2)s1,i,64.9*,99.9,-0.526,102.2
Cc1cccc(CN2CCc3c(OCC(=O)N4CCCc5ccccc54)cccc3C2=O)c1,i,28.2,96.4,-0.507,99.2
Clc1ccc(Cl)c(OCCN2CCOCC2)c1,i,21.5,97.5,0.147,88.0
Cc1ccc(-c2nc(CN(C)Cc3ccc4nccnc4c3)c(C)o2)s1,i,6.0,·,-0.112,·
O=C(/C=C/c1cccc(Cl)c1)N1CCC(Cc2ccccc2)CC1,i,50.1*,90.5,0.647,90.5

# Source: PubChem BioAssay (several laboratories)
